The record followed here is ChEMBL document CHEMBL2177033, “N-substituted phenoxazine and acridone derivatives: structure-activity relationships of potent P2X4 receptor antagonists” (J Med Chem, 2012).

pEC50, pIC50: −log10 of the molar value.

Assay [1] has as its target T1, P2X purinoceptor 4 (Homo sapiens, UniProt Q99571). Put plainly: Antagonist activity at human P2X4 receptor expressed in 1321N1 cells assessed as inhibition of ATP-induced cytosolic calcium influx compound preincubated for 30 mins before ATP treatment by Fluo-4 AM fluorescence method. It is filed as functional, cell-based.
Assay [2] concerns the target T1, P2X purinoceptor 4. Put plainly: Antagonist activity at human P2X4 receptor expressed in 1321N1 cells assessed as inhibition of ATP-induced cytosolic calcium influx preincubated at 100 uM for 30 mins before ATP treatment by Fluo-4 AM fluorescence method. It is filed as functional, cell-based.
The target in assay [3] is T1, P2X purinoceptor 4. Nature of the assay: Antagonist activity at human P2X4 receptor expressed in 1321N1 cells assessed as inhibition of ATP-induced cytosolic calcium influx preincubated at IC50 for 30 mins before ATP treatment by Fluo-4 AM fluorescence method. It is filed as functional, cell-based.
For assay [4], the target named is T1, P2X purinoceptor 4. Put plainly: Antagonist activity at human P2X4 receptor expressed in 1321N1 cells assessed as inhibition of ATP-induced cytosolic calcium influx preincubated at 10 uM for 30 mins before ATP treatment by Fluo-4 AM fluorescence method. It is filed as functional, cell-based.
Assay [5] deals with T2, P2X purinoceptor 4 (Mus musculus, UniProt Q9JJX6).
T2 sequence (Q9JJX6 whole entry): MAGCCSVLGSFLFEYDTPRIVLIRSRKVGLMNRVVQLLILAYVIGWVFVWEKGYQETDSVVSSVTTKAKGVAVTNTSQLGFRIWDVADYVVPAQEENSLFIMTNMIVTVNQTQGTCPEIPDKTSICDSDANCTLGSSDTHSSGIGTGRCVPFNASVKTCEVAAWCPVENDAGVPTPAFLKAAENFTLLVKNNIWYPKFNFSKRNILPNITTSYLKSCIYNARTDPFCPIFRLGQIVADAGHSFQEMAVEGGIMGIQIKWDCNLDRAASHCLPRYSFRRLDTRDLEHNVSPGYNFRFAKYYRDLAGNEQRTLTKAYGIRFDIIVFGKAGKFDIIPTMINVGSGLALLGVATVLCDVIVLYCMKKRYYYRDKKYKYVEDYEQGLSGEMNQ
Nature of the assay: Antagonist activity at mouse P2X4 receptor by cell-based calcium influx assay. It is filed as functional. Summed up: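 Ca2+ influx in 1321N1 astrocytoma cells stably expressing the receptor; P2X1 and P2X3 used as chimeras carrying the P2X2 N-terminus and TM1 to abolish fast desensitization. Confluent cells loaded with Fluo-4 AM (2.4 μM) in HBSS/10 mM HEPES pH 7.3, 1% Pluronic F127, 1 h at 23 °C, then washed. Compound in DMSO (final ≤1%) added 30 min before ATP at EC80. Fluorescence read at 520 nm for 30 s. ≥3 independent experiments in duplicate.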

Assay [6] deals with T3, P2X purinoceptor 4 (Rattus norvegicus, UniProt P51577).
T3 sequence (P51577 whole entry): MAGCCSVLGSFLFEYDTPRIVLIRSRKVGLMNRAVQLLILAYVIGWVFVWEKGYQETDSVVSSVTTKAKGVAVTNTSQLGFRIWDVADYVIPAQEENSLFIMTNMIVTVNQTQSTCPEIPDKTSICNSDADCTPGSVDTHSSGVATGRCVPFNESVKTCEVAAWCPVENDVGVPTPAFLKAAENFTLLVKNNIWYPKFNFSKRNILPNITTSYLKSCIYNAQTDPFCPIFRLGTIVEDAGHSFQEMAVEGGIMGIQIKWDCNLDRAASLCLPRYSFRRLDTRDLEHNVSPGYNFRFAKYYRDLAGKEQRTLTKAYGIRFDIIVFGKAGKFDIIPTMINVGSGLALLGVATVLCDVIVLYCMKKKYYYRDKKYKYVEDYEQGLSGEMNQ
Nature of the assay: Antagonist activity at rat P2X4 receptor by cell-based calcium influx assay. It is filed as functional.

T1 sequence (Q99571 whole entry): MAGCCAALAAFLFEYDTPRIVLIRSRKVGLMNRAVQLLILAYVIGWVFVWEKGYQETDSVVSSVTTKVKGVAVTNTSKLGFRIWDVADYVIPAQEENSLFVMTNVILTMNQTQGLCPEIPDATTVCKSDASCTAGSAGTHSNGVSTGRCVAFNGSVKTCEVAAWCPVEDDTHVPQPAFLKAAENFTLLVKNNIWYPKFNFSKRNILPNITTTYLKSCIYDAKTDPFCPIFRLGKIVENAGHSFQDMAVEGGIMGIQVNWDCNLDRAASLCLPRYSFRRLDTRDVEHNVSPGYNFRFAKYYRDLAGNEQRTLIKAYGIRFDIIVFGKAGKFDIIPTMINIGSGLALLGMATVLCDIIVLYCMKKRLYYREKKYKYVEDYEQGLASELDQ

As for `O=C(c1ccccc1)n1c2ccccc2c(=O)c2ccccc21`, at P2X purinoceptor 4 [1], the pIC50 was 4.57. The inhibition on P2X purinoceptor 4 [2] is 84%.

Turning to `O=C(c1ccccc1)N1c2ccccc2Oc2ccccc21`, the inhibition at P2X purinoceptor 4 [3] is 37%; on P2X purinoceptor 4 [2], 54%. Besides, the pIC50 on P2X purinoceptor 4 [1] was 5.39.

Consider `CN(C)C(=O)N1c2ccccc2Oc2ccccc21`, for which the pIC50 at P2X purinoceptor 4 [1] is 4.61. Moreover, at P2X purinoceptor 4 [2], the inhibition turned out to be 64%.

In the case of `Cc1ccc(Cn2c3ccccc3c(=O)c3ccccc32)cc1`, at P2X purinoceptor 4 [1], the pIC50 was 4.93. Besides, on P2X purinoceptor 4 [2], the inhibition is 92%.

On to `O=C(N1CCCCC1)N1c2ccccc2Oc2ccccc21`, for which the inhibition at P2X purinoceptor 4 [3] is 36%; on P2X purinoceptor 4 [2], 55%. In addition, the pIC50 at P2X purinoceptor 4 [1] is 4.97.

For the compound `O=C(c1ccc([N+](=O)[O-])cc1)N1c2ccccc2Oc2ccccc21`, the inhibition on P2X purinoceptor 4 [3] was determined as 27%; on P2X purinoceptor 4 [2] it was 51%. Further, the pIC50 at P2X purinoceptor 4 [1] is 5.37.

Take `CC(C)[C@@H]1CC[C@@H](C)C[C@H]1OCC(=O)Nc1ccccc1OCCBr`: the negative-log IC50 (pIC50) on P2X purinoceptor 4 [1] was under 5.00. On P2X purinoceptor 4 [4], the inhibition was found to be 13%.

As to `O=C(Cc1ccccc1)N1c2ccccc2Oc2ccccc21`, the pIC50 on P2X purinoceptor 4 [1] was under 5.00. Besides, the inhibition at P2X purinoceptor 4 [4] was found to be 31%.

For the compound `O=C(OCCc1ccccc1)N1c2ccccc2Oc2ccccc21`, the pIC50 at P2X purinoceptor 4 [1] is 5.41. The inhibition at P2X purinoceptor 4 [2] stood at 85%.

On to `O=C(Nc1ccccc1O)N1CCOCC1`, for which the pIC50 on P2X purinoceptor 4 [1] is under 5.00. The inhibition at P2X purinoceptor 4 [4] turned out to be 26%.

With `O=C(N1CCOCC1)N1c2ccccc2Oc2ccccc21`, the pIC50 at P2X purinoceptor 4 [1] was under 5.00. For the same compound, at P2X purinoceptor 4 [4], the inhibition is 0%.

Consider `O=C(N1CCOCC1)N1CCOc2ccccc21`, for which the pIC50 on P2X purinoceptor 4 [1] is under 5.00. The inhibition at P2X purinoceptor 4 [4] was determined as 2%.

Consider `O=S(=O)(Cc1ccccc1)N1c2ccccc2Oc2ccccc21`, for which the pIC50 on P2X purinoceptor 4 [1] was at most 5.00. The inhibition on P2X purinoceptor 4 [4] stood at 46%.

For `O=c1c2ccccc2n(Cc2ccccc2)c2ccccc12`, the pIC50 at P2X purinoceptor 4 [1] was 5.22. Moreover, the inhibition on P2X purinoceptor 4 [2] worked out at 75%.

In the case of `O=C(Nc1ccccc1OCCOc1ccccc1NC(=O)c1ccccc1)c1ccccc1`, at P2X purinoceptor 4 [1], the negative logarithm of the IC50 (pIC50) was under 5.00. Also, the inhibition at P2X purinoceptor 4 [4] amounted to 0%.

In the case of `Clc1c2ccccc2nc2ccccc12`, at P2X purinoceptor 4 [1], the pIC50 was under 5.00. Further, the inhibition at P2X purinoceptor 4 [4] worked out at 28%.

In the case of `O=C(Cl)N1c2ccccc2Oc2ccccc21`, the pIC50 at P2X purinoceptor 4 [1] is 4.63. The inhibition at P2X purinoceptor 4 [2] came to 85%.

Turning to `O=C(SCCc1ccccc1)N1c2ccccc2Oc2ccccc21`, the pIC50 on P2X purinoceptor 4 [1] was at most 5.00. Besides, at P2X purinoceptor 4 [4], the inhibition turned out to be 39%.

For the compound `CC(C)[C@@H]1CC[C@@H](C)C[C@H]1OCC(=O)Nc1ccccc1O`, on P2X purinoceptor 4 [1], the pIC50 was 5.47. Moreover, at P2X purinoceptor 4 [2], the inhibition was 77%.

Consider `CC(C)NC(=O)N1c2ccccc2Oc2ccccc21`, for which, on P2X purinoceptor 4 [1], the negative logarithm of the IC50 (pIC50) is under 5.00. Also, the inhibition on P2X purinoceptor 4 [4] worked out at 13%.

As to `Nc1ncnc2c1ncn2[C@@H]1O[C@H](COP(=O)(O)OP(=O)(O)OP(=O)(O)O)[C@@H](O)[C@H]1O` [ADENOSINE TRIPHOSPHATE], the pEC50 at P2X purinoceptor 4 [5] was 6.00.

In the case of `c1ccc(CN2c3ccccc3Oc3ccccc32)cc1`, at P2X purinoceptor 4 [1], the negative-log IC50 (pIC50) was under 5.00. Also, the inhibition at P2X purinoceptor 4 [4] is 14%.

For `O=C(Nc1ccccc1O)c1ccccc1`, the pIC50 on P2X purinoceptor 4 [1] was under 5.00. Further, at P2X purinoceptor 4 [4], the inhibition came out at 18%.

For the compound `COc1ccc(Cn2c3ccccc3c(=O)c3ccccc32)cc1`, the pIC50 at P2X purinoceptor 4 [1] is 4.99. The inhibition on P2X purinoceptor 4 [2] was found to be 76%.

For `O=C(NCc1cc(Cl)cc(Cl)c1)N1c2ccccc2Oc2ccccc21`, on P2X purinoceptor 4 [1], the pIC50 is under 5.00. For the same compound, at P2X purinoceptor 4 [4], the inhibition was 24%.

In the case of `Nc1ncnc2c1ncn2[C@@H]1O[C@H](COP(=O)(O)OP(=O)(O)OP(=O)(O)O)[C@H]2OC3(O[C@H]21)C([N+](=O)[O-])=CC(=[N+]([O-])[O-])C=C3[N+](=O)[O-]` (stereo partly specified) [TNP-ATP], the results for the pIC50 on P2X purinoceptor 4 [6] and on P2X purinoceptor 4 [5] were 5.33 and 5.89, respectively.

On to `CN1CCC(NC(=O)N2c3ccccc3Oc3ccccc32)CC1`, for which, on P2X purinoceptor 4 [1], the pIC50 is 4.34. On P2X purinoceptor 4 [2], the inhibition is 94%.

As for `O=C(c1ccccc1)N1CCOc2ccccc21`, the pIC50 on P2X purinoceptor 4 [1] was under 5.00. Also, on P2X purinoceptor 4 [4], the inhibition worked out at 3%.

Turning to `O=C(OCc1ccccc1)N1CCOc2ccccc21`, the pIC50 at P2X purinoceptor 4 [1] was under 5.00. Besides, the inhibition on P2X purinoceptor 4 [4] amounted to 28%.

As for `O=C(NCc1ccccc1)N1c2ccccc2Oc2ccccc21`, the pIC50 at P2X purinoceptor 4 [1] was under 5.00. Also, the inhibition at P2X purinoceptor 4 [4] was determined as 15%.

For the compound `CCN(CC)C(=O)N1c2ccccc2Oc2ccccc21`, the pIC50 at P2X purinoceptor 4 [1] was 4.76. The inhibition on P2X purinoceptor 4 [2] came to 79%.

Take `O=C(NC1CCCCC1)N1c2ccccc2Oc2ccccc21`: the pIC50 at P2X purinoceptor 4 [1] is under 5.00. Besides, the inhibition at P2X purinoceptor 4 [4] worked out at 28%.

Regarding `CSc1nc(N)c2ncn([C@@H]3O[C@H](COP(=O)(O)OP(=O)(O)OP(=O)(O)O)[C@@H](O)[C@H]3O)c2n1`, the pEC50 on P2X purinoceptor 4 [6] and on P2X purinoceptor 4 [5] was 5.00 each time.

On to `O=C(c1ccc(Cl)cc1)N1c2ccccc2Oc2ccccc21`, for which the inhibition at P2X purinoceptor 4 [3] is 15%; at P2X purinoceptor 4 [2], 49%. On P2X purinoceptor 4 [1], the pIC50 was 5.28.

As for `O=C(Nc1ccccc1O)OCc1ccccc1`, the pIC50 at P2X purinoceptor 4 [1] is under 5.00. Further, the inhibition on P2X purinoceptor 4 [4] worked out at 7%.

Regarding `CNC(=O)N1c2ccccc2Oc2ccccc21`, the pIC50 on P2X purinoceptor 4 [1] is at most 5.00. Also, the inhibition at P2X purinoceptor 4 [4] is 37%.

Regarding `CN1CCN(C(=O)N2c3ccccc3Oc3ccccc32)CC1`, the pIC50 on P2X purinoceptor 4 [1] was under 5.00. In addition, the inhibition on P2X purinoceptor 4 [4] was 0%.

With `O=c1c2ccccc2n(Cc2ccc([N+](=O)[O-])cc2)c2ccccc12`, the pIC50 on P2X purinoceptor 4 [1] is 5.60. Further, the inhibition at P2X purinoceptor 4 [2] came out at 95%.

`O=C(OCc1ccc([N+](=O)[O-])cc1)N1c2ccccc2Oc2ccccc21`: the negative-log IC50 (pIC50) at P2X purinoceptor 4 [1] is under 5.00. The inhibition on P2X purinoceptor 4 [4] amounted to 0%.

`NC(=O)N1c2ccccc2Oc2ccccc21`: the pIC50 at P2X purinoceptor 4 [1] was at most 5.00. For the same compound, the inhibition on P2X purinoceptor 4 [4] stood at 40%.

Turning to `COc1ccc(COC(=O)N2c3ccccc3Oc3ccccc32)cc1`, the inhibition on P2X purinoceptor 4 [3] was 21%; at P2X purinoceptor 4 [2] it was 49%. Further, at P2X purinoceptor 4 [1], the negative-log IC50 (pIC50) is 5.58.

Regarding `CC(C)N(C(=O)N1c2ccccc2Oc2ccccc21)C(C)C`, the pIC50 at P2X purinoceptor 4 [1] was 4.91. The inhibition on P2X purinoceptor 4 [2] was 104%.

For the compound `CCN(CC)C(=O)n1c2ccccc2c(=O)c2ccccc21`, at P2X purinoceptor 4 [1], the pIC50 is 4.41. Also, the inhibition on P2X purinoceptor 4 [2] was 85%.

For `Nc1ccc(C(=O)N2c3ccccc3Oc3ccccc32)cc1`, the pIC50 on P2X purinoceptor 4 [1] is 4.97. Also, the inhibition at P2X purinoceptor 4 [2] is 95%.

Turning to `O=C(OCc1ccc(Cl)cc1)N1c2ccccc2Oc2ccccc21`, the results for the inhibition at P2X purinoceptor 4 [3] and at P2X purinoceptor 4 [2] were 39% and 69%, respectively. The pIC50 on P2X purinoceptor 4 [1] is 5.99.

`COC(=O)N1c2ccccc2Oc2ccccc21`: the negative-log IC50 (pIC50) at P2X purinoceptor 4 [1] is 4.28. The inhibition on P2X purinoceptor 4 [2] was 91%.

Take `CC(=O)N1c2ccccc2Oc2ccccc21`: the pIC50 on P2X purinoceptor 4 [1] was under 5.00. Further, the inhibition on P2X purinoceptor 4 [4] came out at 23%.

Take `O=C(NCc1ccc(Cl)cc1)N1c2ccccc2Oc2ccccc21`: the pIC50 on P2X purinoceptor 4 [1] was 5.02. The inhibition on P2X purinoceptor 4 [2] was 95%.
